# Results from ChEMBL document CHEMBL1126893, “Synthesis and CLOGP correlation of imidooxy anticonvulsants” (J Med Chem, 1993).
# Assays:
# [1] = system: Mus musculus; assay: Anticonvulsant activity was measured by maximal electroshock test on mice at 0.25 hr at the dose of 100 mg/kg; number of animals protected/number of animals tested 2/2; format: functional
# [2] = system: Mus musculus; assay: Anticonvulsant activity was measured by rotarod toxicity test on mice at 30 min at the dose of 300 mg/kg; number of animals protected/number of animals tested 4/4; format: functional
# [3] = system: Mus musculus; assay: Anticonvulsant activity was measured by rotarod toxicity test on mice at 4 h at the dose of 300 mg/kg; number of animals protected/number of animals tested 0/2; format: functional
# [4] = system: Mus musculus; assay: Time of peak effect of activity of compound was measured by both MES and sc Met test in mice; format: functional
# Method in brief: (§1)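 Phase II quantification in mice after ip dosing. ED50 (scMet or MES) measured at the time of peak effect. TD50 (rotorod neurologic deficit) measured at the time of peak neurologic deficit. Medians and 95% confidence limits by the Litchfield-Wilcoxon method. Protective index = TD50/ED50. Time of peak effect determined in the MES or scMet test.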
# [5] = system: Mus musculus; assay: Time of peak effect of toxicity of compound was measured by both MES and sc Met test in mice; format: functional; method in brief: as §1
# [6] = system: Mus musculus; assay: Anticonvulsant activity was measured by subcutaneous pentylenetetrazole test on mice at 30 min at the dose of 300 mg/kg; number of animals protected/number of animals tested 1/1; format: functional
# [7] = system: Mus musculus; assay: Anticonvulsant activity was measured by subcutaneous pentylenetetrazole test on mice at 4 hr at the dose of 300 mg/kg; number of animals protected/number of animals tested 0/1; format: functional
# [8] = system: Mus musculus; assay: Anticonvulsant activity was measured by subcutaneous maximal electroshock test on mice at 1 hr at the dose of 100 mg/kg; number of animals protected/number of animals tested 1/2; format: functional
# [9] = system: Mus musculus; assay: Anticonvulsant activity was measured by rotarod toxicity test on mice at 0.25 hr at the dose of 100 mg/kg; number of animals protected/number of animals tested 0/4; format: functional
# [10] = system: Mus musculus; assay: Anticonvulsant activity was measured by rotarod toxicity test on mice at 1 hr at the dose of 100 mg/kg; number of animals protected/number of animals tested 0/4; format: functional
# [11] = system: Mus musculus; assay: Anticonvulsant activity was measured by maximal electroshock test on mice at 30 min at the dose of 300 mg/kg; number of animals protected/number of animals tested 1/1; format: functional
# [12] = system: Mus musculus; assay: Anticonvulsant activity was measured by subcutaneous pentylenetetrazole test on mice at 0.25 hr at the dose of 100 mg/kg; number of animals protected/number of animals tested 2/2; format: functional
# [13] = system: Mus musculus; assay: Anticonvulsant activity was measured by subcutaneous pentylenetetrazole test on mice at 1 hr at the dose of 100 mg/kg; number of animals protected/number of animals tested 0/2; format: functional
# [14] = species: Mus musculus; assay: Protective index (TD50/ED50) value in MES test in mice; format: functional
# [15] = species: Mus musculus; assay: Protective index (TD50/ED50) value in scMET test in mice; format: functional; method in brief: as §1
# [16] = system: Mus musculus; assay: Anticonvulsant activity was measured by maximal electroshock test on mice at 4 h at the dose of 300 mg/kg; number of animals protected/number of animals tested 0/1; format: functional
# [17] = system: Rattus norvegicus; assay: Effective dose was measured in rat by maximal electroshock method by ip administration; format: functional
# [18] = system: Mus musculus; assay: Effective dose was measured in mouse by maximal electroshock method by ip administration; format: functional; method in brief: as §1
# [19] = system: Mus musculus; assay: Anticonvulsant activity was measured by maximal electroshock test on mice at 0.25 hr at the dose of 50 mg/kg; number of animals protected/number of animals tested, 0/4; format: functional
# [20] = system: Mus musculus; assay: Anticonvulsant activity was measured by maximal electroshock test on mice at 050 hr at the dose of 50 mg/kg; number of animals protected/number of animals tested, 1/4; format: functional
# [21] = system: Mus musculus; assay: Anticonvulsant activity was measured by rotarod toxicity test on mice at 30 min at the dose of 300 mg/kg; number of animals protected/number of animals tested, 4/4; format: functional
# [22] = system: Mus musculus; assay: Anticonvulsant activity was measured by rotarod toxicity test on mice at 4 hr at the dose of 300 mg/kg; number of animals protected/number of animals tested, 0/2; format: functional
# [23] = system: Mus musculus; assay: Anticonvulsant activity was measured by subcutaneous pentylenetetrazole test on mice at 30 min at the dose of 100 mg/kg; number of animals protected/number of animals tested, 0/1; format: functional
# [24] = system: Mus musculus; assay: Anticonvulsant activity was measured by subcutaneous pentylenetetrazole test on mice at 30 min at the dose of 300 mg/kg; number of animals protected/number of animals tested, 1/1; format: functional
# [25] = system: Mus musculus; assay: Anticonvulsant activity was measured by rotarod toxicity test on mice at 30 min at the dose of 100 mg/kg; number of animals protected/number of animals tested, 0/8; format: functional
# [26] = system: Mus musculus; assay: Anticonvulsant activity was measured by rotarod toxicity teston mice at 0.25 hr at the dose of 50 mg/kg; number of animals protected/number of animals tested, 0/4; format: functional
# [27] = system: Mus musculus; assay: Anticonvulsant activity was measured by rotarod toxicity teston mice at 0.50 hr at the dose of 50 mg/kg; number of animals protected/number of animals tested, 0/4; format: functional
# [28] = system: Mus musculus; assay: Anticonvulsant activity was measured by rotarod toxicity test on mice at 1 hr at the dose of 50 mg/kg; number of animals protected/number of animals tested, 0/4; format: functional
# [29] = system: Mus musculus; assay: Anticonvulsant activity was measured by maximal electroshock test on mice at 30 min at the dose of 300 mg/kg; number of animals protected/number of animals tested, 1/1; format: functional
# [30] = system: Mus musculus; assay: Anticonvulsant activity was measured by maximal electroshock test on mice at 30 min at the dose of 100 mg/kg; number of animals protected/number of animals tested, 2/3; format: functional
# [31] = system: Mus musculus; assay: Anticonvulsant activity was measured by maximal electroshock test on mice at 4 hr at the dose of 300 mg/kg; number of animals protected/number of animals tested, 0/1; format: functional
# [32] = system: Mus musculus; assay: Anticonvulsant activity was measured by rotarod toxicity test on mice at 4 hr at the dose of 50 mg/kg; number of animals protected/number of animals tested, 0/4; format: functional
# [33] = system: Mus musculus; assay: Anticonvulsant activity was measured by rotarod toxicity test on mice at 4 hr at the dose of 100 mg/kg; number of animals protected/number of animals tested, 0/4; format: functional
# [34] = system: Mus musculus; assay: Anticonvulsant activity was measured by maximal electroshock test on mice at 4 hr at the dose of 100 mg/kg; number of animals protected/number of animals tested, 0/3; format: functional
# [35] = system: Mus musculus; assay: Anticonvulsant activity was measured by maximal electroshock test on mice at 4 hr at the dose of 50 mg/kg; number of animals protected/number of animals tested, 0/4; format: functional
# [36] = system: Mus musculus; assay: Anticonvulsant activity was measured by rotarod toxicity test on mice at 2 hr at the dose of 50 mg/kg; number of animals protected/number of animals tested, 0/4; format: functional
# [37] = system: Mus musculus; assay: Anticonvulsant activity was measured by subcutaneous pentylenetetrazole test on mice at 4 h at the dose of 300 mg/kg; number of animals protected/number of animals tested, 0/1; format: functional
# [38] = system: Mus musculus; assay: Anticonvulsant activity was measured by subcutaneous pentylenetetrazole test on mice at 4 hr at the dose of 100 mg/kg; number of animals protected/number of animals tested, 0/1; format: functional
# [39] = system: Mus musculus; assay: Anticonvulsant activity was measured by maximal electroshock test on mice at 1 hr at the dose of 50 mg/kg; number of animals protected/number of animals tested, 1/4; format: functional
# [40] = system: Mus musculus; assay: Anticonvulsant activity was measured by maximal electroshock test on mice at 2 hr at the dose of 50 mg/kg; number of animals protected/number of animals tested, 2/4; format: functional
# [41] = system: Mus musculus; assay: Anticonvulsant activity was measured by rotarod toxicity test on mice at 30 min at the dose of 300 mg/kg; number of animals protected/number of animals tested 0/4; format: functional
# [42] = system: Mus musculus; assay: Effective dose was measured in mouse by maximal electroshock method by ip administration.; format: functional; method in brief: as §1
# [43] = system: Mus musculus; assay: Effective dose was measured in mouse by subcutaneous pentylenetetrazole method by ip administration.; format: functional; method in brief: as §1
# [44] = system: Mus musculus; assay: Anticonvulsant activity was measured by rotarod toxicity teston mice at 0.25 hr at the dose of 100 mg/kg; number of animals protected/number of animals tested 0/2; format: functional
# [45] = system: Mus musculus; assay: Anticonvulsant activity was measured by rotarod toxicity test on mice at 1 hr at the dose of 100 mg/kg; number of animals protected/number of animals tested, 0/2; format: functional
# [46] = system: Mus musculus; assay: Anticonvulsant activity was measured by maximal electroshock test on mice at 0.25 hr at the dose of 100 mg/kg; number of animals protected/number of animals tested 0/2; format: functional
# [47] = system: Mus musculus; assay: Anticonvulsant activity was measured by maximal electroshock test on mice at 050 hr at the dose of 50 mg/kg; number of animals protected/number of animals tested, 0/4; format: functional
# [48] = system: Mus musculus; assay: Anticonvulsant activity was measured by subcutaneous pentylenetetrazole test on mice at 30 min at the dose of 300 mg/kg; number of animals protected/number of animals tested, 0/1; format: functional
# [49] = system: Mus musculus; assay: Anticonvulsant activity was measured by maximal electroshock test on mice at 30 min at the dose of 100 mg/kg; number of animals protected/number of animals tested, 0/3; format: functional
# [50] = system: Mus musculus; assay: Anticonvulsant activity was measured by maximal electroshock test on mice at 1 hr at the dose of 50 mg/kg; number of animals protected/number of animals tested, 0/4; format: functional
# [51] = system: Mus musculus; assay: Anticonvulsant activity was measured by maximal electroshock test on mice at 2 hr at the dose of 50 mg/kg; number of animals protected/number of animals tested, 1/4; format: functional
# [52] = species: Mus musculus; assay: animal or person
compound,measurement,setting,value
O=C1CC2(CCCC2)C(=O)N1OCc1ccccc1Br,Ratio,[1],2
same,Ratio,[2],4
same,Ratio,[3],0
same,TPE,[4],0.25
same,TPE,[5],0.25
same,Ratio,[6],1
same,Ratio,[7],0
same,Ratio,[8],1
same,Ratio,[9],0
same,Ratio,[10],0
same,Ratio,[11],1
same,Ratio,[12],2
same,Ratio,[13],0
same,PI,[14],2.3
same,PI,[15],1.7
same,Ratio,[16],0
CCC1(C)CC(=O)NC1=O (centres undefined) [ETHOSUXIMIDE],TPE,[4],0.5 toxicity
same,TPE,[5],0.5
same,ED50,[17],> 1000 mg/kg
NC(=O)N1c2ccccc2C=Cc2ccccc21 [CARBAMAZEPINE],TPE,[4],0.25
same,TPE,[5],0.25
same,ED50,[18],8.8 mg/kg
O=C1CC2(CCCC2)C(=O)N1OCc1ccccc1F,Ratio,[19],0
same,Ratio,[20],1
same,Ratio,[21],4
same,Ratio,[22],0
same,Ratio,[23],0
same,Ratio,[24],1
same,Ratio,[25],0
same,Ratio,[26],0
same,Ratio,[27],0
same,Ratio,[28],0
same,Ratio,[29],1
same,Ratio,[30],2
same,Ratio,[31],0
same,Ratio,[32],0
same,Ratio,[33],0
same,Ratio,[34],0
same,Ratio,[35],0
same,Ratio,[36],0
same,Ratio,[37],0
same,Ratio,[38],0
same,Ratio,[39],1
same,Ratio,[40],2
O=C1CC2(CCCC2)C(=O)N1OCc1ccc(C(F)(F)F)cc1,Ratio,[41],0
same,Ratio,[3],0
same,TPE,[4],2
same,TPE,[5],0.25
same,Ratio,[6],1
same,ED50,[42],300 mg/kg
same,ED50,[43],300 mg/kg
same,Ratio,[7],0
same,Ratio,[44],0
same,Ratio,[45],0
same,Ratio,[11],1
same,PI,[14],>1.7
same,PI,[15],>1.7
same,Ratio,[46],0
same,Ratio,[16],0
O=C1CC2(CCCC2)C(=O)N1OCc1ccccc1Cl,Ratio,[19],0
same,Ratio,[47],0
same,Ratio,[21],4
same,Ratio,[22],0
same,Ratio,[23],0
same,Ratio,[48],0
same,Ratio,[25],0
same,Ratio,[26],0
same,Ratio,[27],0
same,Ratio,[28],0
same,Ratio,[29],1
same,Ratio,[49],0
same,Ratio,[31],0
same,Ratio,[32],0
same,Ratio,[33],0
same,Ratio,[34],0
same,Ratio,[35],0
same,Ratio,[36],0
same,Ratio,[37],0
same,Ratio,[38],0
same,Ratio,[50],0
same,Ratio,[51],1
CCCC(CCC)C(=O)O [VALPROIC ACID],TPE,[4],0.25 toxicity
same,TPE,[5],0.25
same,ED50,[52],149 mg/kg
